Test results: ChEMBL document CHEMBL1122123 (1982)

Assays:
Format in all cases: functional
[1] = test system: Melanocyte-stimulating hormone receptor; test: In vitro potency of compound to stimulate melanosome dispersion in frog (Rana pipiens) skin relative to alpha-MSH
[2] = In vitro potency of compound to stimulate adenylate cyclase activity in melanoma cells relative to alpha-MSH
How it was run: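 Particulate membranes from Cloudman S-91 mouse melanoma tumors grown in DBA/2J mice were used as a cell-free system, 56 μg of protein per assay. Adenylate cyclase activity was measured as conversion of [α-³²P]ATP to [³²P]cAMP, with cAMP isolated by the Salomon method. Full dose-response curves were run in triplicate. Potency is relative to α-MSH: concentration of α-MSH at 50% response divided by that of the peptide.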

lizard = test: In vitro potency of compound to stimulate melanosome dispersion in lizard skin relative to alpha-MSH
How it was run: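 Isolated Anolis carolinensis lizard skins were scored in vitro for melanosome dispersion (darkening) across the entire dose-response range. Relative potency is the ratio of the α-MSH concentration giving 50% response to the peptide concentration giving 50% response.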

Row | Compound | Potency [1] | Potency [2] | Potency (lizard)
1 | Ac-YEHFRWG-NH2 | 0.0002 | 0.001 | 0.0006
2 | CSCC[C@H](N)C(=O)N[C@@H](CCC(=O)O)C(=O)N[C@@H](Cc1c[nH]cn1)C(=O)N[C@@H](Cc1ccccc1)C(=O)N[C@@H](CCCN=C(N)N)C(=O)N[C@@H](Cc1c[nH]c2ccccc12)C(=O)NCC(=O)O | 1e-05 | – | 4e-05
3 | CCCC[C@H](NC(C)=O)C(=O)N[C@@H](CCC(=O)O)C(=O)N[C@@H](Cc1c[nH]cn1)C(=O)N[C@@H](Cc1ccccc1)C(=O)N[C@@H](CCCN=C(N)N)C(=O)N[C@@H](Cc1c[nH]c2ccccc12)C(=O)NCC(N)=O | 0.002 | 0.09 | 0.06
4 | CCCC[C@H](NC(C)=O)C(=O)N[C@@H](CCC(=O)O)C(=O)N[C@@H](Cc1c[nH]cn1)C(=O)N[C@H](Cc1ccccc1)C(=O)N[C@@H](CCCN=C(N)N)C(=O)N[C@@H](Cc1c[nH]c2ccccc12)C(=O)NCC(N)=O | 0.02 | 7.7 | 10
5 | CSCC[C@H](NC(C)=O)C(=O)N[C@@H](CCC(=O)O)C(=O)N[C@@H](Cc1c[nH]cn1)C(=O)N[C@@H](Cc1ccccc1)C(=O)N[C@@H](CCCN=C(N)N)C(=O)N[C@@H](Cc1c[nH]c2ccccc12)C(=O)NCC(N)=O | 0.0003 | – | 0.004
